Compound activity from PubChem.
This is a sample that favours compounds with a hit; in the whole collection about 1.8% have one here.
CHRM4 PAM: positive allosteric modulators of human muscarinic M4 receptor. P08173. CHO-K1 hM4/Gqi5, Fluo-8 calcium fluorescence, ACh EC20; 0% = ACh EC20, 100% = maximal ACh. activation, % at 3 µM. 360,000 tested, 0.4% active;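 active = activation above its plate's cutoff, the mean activation of sample wells plus 3 SD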
Target sequence (P08173 whole entry, looked up): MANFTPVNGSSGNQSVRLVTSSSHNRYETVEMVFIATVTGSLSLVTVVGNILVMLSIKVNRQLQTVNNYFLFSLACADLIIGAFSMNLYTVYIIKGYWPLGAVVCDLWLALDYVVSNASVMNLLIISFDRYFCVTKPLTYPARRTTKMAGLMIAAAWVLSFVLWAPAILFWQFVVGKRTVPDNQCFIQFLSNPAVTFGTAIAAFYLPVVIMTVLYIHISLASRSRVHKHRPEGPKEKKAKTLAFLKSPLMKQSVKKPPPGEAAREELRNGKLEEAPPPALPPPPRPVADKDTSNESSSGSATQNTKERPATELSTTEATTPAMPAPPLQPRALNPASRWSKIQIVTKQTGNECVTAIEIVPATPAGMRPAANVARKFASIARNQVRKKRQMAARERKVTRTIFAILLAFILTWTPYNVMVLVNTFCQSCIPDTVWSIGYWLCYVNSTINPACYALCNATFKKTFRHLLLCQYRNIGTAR
CHRM5 antagonist: antagonists of human muscarinic M5 receptor (CHRM5); inhibition, % at 3 µM; 360,000 tested, 0.59% active; P08912; AID 624040; CHO-hM5 cells, Fluo-8 calcium fluorescence, ACh EC80;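 active = inhibition above a per-plate cutoff, the mean of that plate's test compounds plus 3 SD, cut at about 27% in these data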
CHRM4 antagonist: antagonists of human muscarinic M4 receptor (CHRM4). AID 624125. P08173. inhibition, % at 3 µM. CHO-hM4 cells, ACh EC80, Fluo-8 calcium fluorescence. 360,000 tested, 0.73% active;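 active = inhibition above its plate's cutoff, the mean inhibition of sample wells plus 3 SD, cut at about 27% in these data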
M4 ag: CHRM4 agonism in calcium assay | P08173 | CHO-K1 hM4/Gqi5, Fluo-8 calcium fluorescence; vehicle 0%, full acetylcholine response 100% | activation, % at 3 µM | 360,000 tested, 0.14% active | AID 624127;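 active = activation above the run mean over all test wells plus 3 SD, cut at about 32% in these data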;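 also: peak over basal fluorescence ratio per well then scaled between controls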
CHRM5 agonist: CHRM5 agonism in calcium assay; AID 624037; 360,000 tested, 0.19% active; P08912; activation, % at 3 µM; CHO-K1 hM5 cells, Fluo-8 calcium fluorescence; 0% DMSO wells, 100% maximal acetylcholine response;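 active = activation above the run's mean over test compounds plus 3 SD, cut at about 23% in these data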;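 also: signal is peak over basal fluorescence ratio across the kinetic read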
M5 PAM: positive allosteric modulators of human muscarinic M5 receptor; 360,000 tested, 0.3% active; activation, % at 3 µM; CHO-K1 hM5, Fluo-8 calcium, ACh EC20 PAM; 0% = ACh EC20, 100% = ACh EC100;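 active = activation above the run cutoff, the mean activation of all test compounds plus 3 SD, cut at about 18% in these data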
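Replicates: One well per compound, no replicates | System: Human M5 receptor in CHO-K1 cells | Benchmarks: Low control EC20 acetylcholine (0%), high control EC100 acetylcholine (100%) | Probe or stimulus: Acetylcholine, EC20 level | Times: Fluo-8 loading 80 min at 37 °C plus 30 min room temperature | Signal: Intracellular calcium via Fluo-8 fluorescence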
Of the large screens only hits and unclear results are named; the others gave an inactive call.

Cc1cc(OC(F)F)ccc1NC(=O)Nc1ccc([N+](=O)[O-])cc1	CHRM5 antagonist 27.4
CN(C1CCCCC1)S(=O)(=O)c1ccc2c(c1)c(=O)c(C(=O)NCCCN1CCCC1)cn2C	CHRM4 antagonist 27
CC(C[N+](C)(C)C)OC(=O)C1(c2ccccc2)CCCC1 (stereo unspecified)	CHRM5 antagonist 42
Cn1ccs/c1=N\C(=O)Nc1ccccc1	none
Cn1c(N)c(C(=O)COC(=O)Cc2ccc(Br)cc2)c(=O)n(C)c1=O	none
COc1ccc(C(=O)NC(=S)NNC(=O)c2ccccc2O)cc1	none
COc1ccc(C(CNc2ncnc3sc(C)c(C)c23)N(C)C)cc1 (stereo unspecified)	none
COc1ccc(NC(=O)CC2SC(N3CCOCC3)=NC2=O)cc1OC (stereo unspecified)	none
Cc1cccc(S(=O)Cc2ccc(C(=O)NC3CCN(Cc4ccccc4)CC3)o2)c1 (stereo unspecified)	none
CCN(CC)c1ccc(Nc2nc(N3CCOCC3)c3ccccc3n2)cc1	CHRM5 antagonist 30
COc1cccc(CN2CCC2(C)C(=O)NCCc2ccccn2)c1OC (stereo unspecified)	none
CCCCC1CCC(c2nc(-c3ccccn3)no2)CC1 (stereo unspecified)	none
CC(C)CN(C(=O)CCNC(=O)c1ccc(Cl)cc1)C1CCS(=O)(=O)C1 (stereo unspecified)	M5 PAM 18.3
CN1C(=O)/C(=C/c2ccc(OCc3ccc(F)cc3)cc2)N(C)C1=S	none
COc1cccc(Cn2nnc(C(=O)Nc3cc(C)ccc3OC)c2N)c1	CHRM4 PAM 18
Cc1cc(=O)oc2cc(OC(=O)c3ccccc3)ccc12	none
COc1ccc(NC(=O)COc2ccccc2C(=O)NCC(c2ccccc2)N(C)C)cc1Cl (stereo unspecified)	CHRM5 antagonist 57
Cc1ccnc(NC(=S)NC(=O)c2cccs2)c1	none
CCC(=O)NCCn1ccc2ccccc21	none
CCO[C@H]1OC(C(=O)NCc2nc3ccccc3[nH]2)=C[C@@H](C2CC2)[C@@H]1CCCO	CHRM4 PAM 24
O=C(Nc1ccc(F)cc1F)Nc1csc2ccccc12	CHRM5 antagonist 32.8
COC(=O)c1ccc(CN2CCC(CO)(Cc3ccccc3Cl)CC2)cc1	CHRM4 antagonist 27.3
CCNc1nc(NC(C)(C)C)nc(N(C#N)CC)n1	CHRM4 antagonist 61
COc1ccc(NC(=O)c2cc(-c3cc(F)ccc3OC)n[nH]2)cn1	none
CCOc1ccc2nc(SCC(=O)Nc3ccc4[nH]c(=O)[nH]c4c3)[nH]c2c1	none
OC(C#CCN1CCCCCC1)(c1ccccc1)c1cccnc1 (stereo unspecified)	CHRM5 antagonist 55, CHRM4 antagonist 82
CCOc1ccc(OCCC(=O)OCC(=O)Nc2ccc(C)c(S(=O)(=O)N3CCCCC3)c2)cc1	CHRM5 antagonist 27
O=C(CN1C(=O)C(=O)N(C2CCCC2)C1=O)Nc1ccc(OC(F)F)cc1	none
CCN(CC)c1ccc2cc(C(=O)c3cccs3)c(=O)oc2c1	CHRM5 antagonist 39, CHRM4 antagonist 33, M4 ag 65, CHRM5 agonist 52
c1ccc(Nc2nc(N3CCOCC3)nc(N3CCOCC3)n2)cc1	CHRM4 PAM 31
Cc1cccc(-n2c(-c3ccncc3)n[nH]c2=S)c1	CHRM4 PAM 17.0
COc1ccc(CCNC(=O)CS(=O)(=O)c2cn(CC(=O)N3CCCC3)c3ccccc23)cc1OC	CHRM4 antagonist 27
O=C(Nc1cnc2ccccc2c1)N1CCOCC1	CHRM4 PAM 20
CCOc1ccc(N2CC(C(=O)N3CCN(c4ccccn4)CC3)CC2=O)cc1 (stereo unspecified)	none
Cc1ccc(C(=O)c2coc3cc([N+](=O)[O-])c(O)c([N+](=O)[O-])c23)cc1	CHRM4 PAM 31
CCn1c(N)c(C(=O)NCCOC)sc1=S	none
CC(C)(C)NC(=O)C(C1CC1)n1c(-c2ccccc2)nc2ccccc21 (stereo unspecified)	CHRM4 PAM 23.6
S=c1[nH]nc(CN2CCCC2)n1Cc1ccccc1	none
CCOc1ccc(/C=N/NC(=O)CC(=O)NCc2ccccc2)cc1	M5 PAM 28
CCN(CC)CCNC(=O)c1ccc(NC(=O)c2cccc(S(=O)(=O)Nc3ccc(C)cc3)c2)cc1	CHRM5 antagonist 52, CHRM4 antagonist 43
O=C(CSc1nnc(Cn2nnc3ccccc32)o1)N(Cc1ccc(F)cc1)c1ccccc1	CHRM5 antagonist 36.5
O=C1c2ccccc2C(c2nnnn2-c2ccc3ccccc3c2)N1C1CC1 (stereo unspecified)	none
CCOC(=O)C1=C(C)N=C2c3ccccc3C(=O)C2C1c1ccc(Cl)cc1 (stereo unspecified)	none
Cc1ccccc1NC(=S)NN1CCN(C)CC1	CHRM4 PAM 30
COc1ccc(C(=O)C2CCCN(Cc3cn(C)nc3-c3ccccc3)C2)cc1F (stereo unspecified)	CHRM4 antagonist 39.8, M4 ag 82.3
O=C(Nc1ccc(O)c(-c2nc3ccccc3s2)c1)C1=COCCO1	CHRM4 antagonist 79
O=C(c1cc2sccc2n1Cc1ccccc1)N1CCN(c2nc3ccccc3s2)CC1	CHRM4 antagonist 26.8
OCCN1CCN(C2Cc3cc(Cl)ccc3Sc3ccc(Cl)cc32)CC1 (stereo unspecified) (tested in a mixture with another compound)	none
O=C(NCCCn1ccnc1)C(=O)NCC(c1ccco1)N1CCN(c2ccccc2)CC1 (stereo unspecified)	CHRM4 antagonist 33
Cc1noc(C)c1NC(=O)N1C[C@H](O)COC[C@H]2O[C@@H](CC(=O)NCC3CCCCC3)CC[C@@H]21	none
C/C(=N\NC(=O)c1ccc(NS(=O)(=O)c2cccs2)cc1)c1cccs1	none
Cc1csc(/C(C#N)=N/O)n1	none
Cc1ccnc(NS(=O)(=O)c2ccc(NC(=O)c3ccc(N4C(=O)CCC4=O)cc3)cc2)n1	none
CN1CCC(=NNC(=O)CN(c2ccccc2)S(=O)(=O)c2ccccc2)CC1	none
CSCC[C@H](NC(=O)c1ccc2ccccc2c1)C(=O)N1CCC2(CC1)NCCc1[nH]cnc12	CHRM5 antagonist 27
NCCCCCc1nnc(SCc2cccc(Cl)c2)o1	CHRM5 antagonist 80, CHRM4 antagonist 85
COc1ccccc1C(=O)Nc1ccc(-c2nnc(SCC(=O)O)n2C)cc1	CHRM4 antagonist 37.3
